Measured values as given in ChEMBL document CHEMBL4043195, “Development of water-soluble 3,5-dinitrophenyl tetrazole and oxadiazole antitubercular agents” (Bioorg Med Chem, 2017).
≈ marks a conversion by molar mass, not a printed value.

Experiments:
[1] = tested on: Mycobacterium tuberculosis; experiment: Antimycobacterial activity against Mycobacterium tuberculosis H37Rv CNCTC My 331/88 incubated for 14 days by micromethod; format: functional; settings: for MIC99: Mycobacterium tuberculosis, H37Rv CNCTC My 331/88, 336 h
Summary of the method: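 Strain H37Rv was tested in Sula's semisynthetic medium by micromethod. The basic suspension was set to 1.0 McFarland and diluted 10^-3, with 0.1 mL added per well. Compounds were added from DMSO at 32 to 0.03 µM. […] INH and RIF were used as standards.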

Mycobacterium avium = experiment: Antimycobacterial activity against Mycobacterium avium CNCTC My 330/88 incubated for 14 days by micromethod; format: functional; settings: for MIC99: Mycobacterium avium, CNCTC My 330/88, 336 h
Summary of the method: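 Micromethod MIC assay in Sula's semisynthetic medium. The inoculum was a 1.0 McFarland suspension diluted 10^-5, with 0.1 mL added per well. Compounds were dissolved in DMSO and tested at 1000 to 1 µM in two-fold steps. Plates were incubated at 37 °C for 14 days. […] INH and RIF were the reference drugs.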

Mycobacterium kansasii [2] = experiment: Antimycobacterial activity against Mycobacterium kansasii CNCTC My 235/80 incubated for 14 days by micromethod; format: functional; settings: for MIC99: Mycobacterium kansasii, CNCTC My 235/80, 336 h
Summary of the method: (§1)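 M. kansasii MIC by micromethod in Sula's semisynthetic medium. Inoculum was a 1.0 McFarland suspension diluted 10^-4, 0.1 mL per well. Compounds were dissolved in DMSO and tested at 32 to 0.03 µM in twofold steps. […] INH and RIF were reference drugs.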

Mycobacterium kansasii [3] = experiment: Antimycobacterial activity against Mycobacterium kansasii 6509/96 incubated for 14 days by micromethod; format: functional; settings: for MIC99: Mycobacterium kansasii, 6509/96, 336 h; summary of the method: as §1
[4] = tested on: Mycobacterium tuberculosis; experiment: Antimycobacterial activity MDR/XDR against Mycobacterium tuberculosis isolate Praha 1 incubated for 14 days by micromethod; format: functional; settings: for MIC99: isolate Praha 1, 336 h
[5] = tested on: Mycobacterium tuberculosis; experiment: Antimycobacterial activity MDR/XDR against Mycobacterium tuberculosis isolate Praha 4 incubated for 14 days by micromethod; settings: isolate Praha 4, 336 h
[6] = tested on: Mycobacterium tuberculosis; experiment: Antimycobacterial activity MDR/XDR against Mycobacterium tuberculosis isolate Praha 131 incubated for 14 days by micromethod; format: functional; settings: for MIC99: isolate Praha 131, 336 h
[7] = tested on: Mycobacterium tuberculosis; experiment: Antimycobacterial activity MDR/XDR against Mycobacterium tuberculosis isolate 9449/2007 incubated for 14 days by micromethod; format: functional; settings: for MIC99: isolate 9449/2007, 336 h
[8] = tested on: Mycobacterium tuberculosis; experiment: Antimycobacterial activity MDR/XDR against Mycobacterium tuberculosis isolate 7357/1998 incubated for 14 days by micromethod; format: functional; settings: for MIC99: isolate 7357/1998, 336 h
[9] = tested on: Mycobacterium tuberculosis; experiment: Antimycobacterial activity MDR/XDR against Mycobacterium tuberculosis isolate 8666/2010 incubated for 14 days by micromethod; format: functional; settings: for MIC99: isolate 8666/2010, 336 h
[10] = tested on: Mycobacterium tuberculosis; experiment: microbe, parasite or virus in culture; settings: isolate 234/2005, 336 h
[11] = Solubility in pure water at room temperature by HPLC method; format: physicochemical
[12] = Solubility in pH 3.0 citrate buffer by HPLC method; format: physicochemical
Summary of the method: (§2)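 Salt (15 mg) was shaken 2 h at room temperature in 1 mL 0.05 M citrate pH 3, 1 mL 0.1 M acetate pH 5, or 5 mL PBS pH 7.4. Suspensions were decanted and filtered (0.22 µm PTFE). Citrate and acetate solutions were diluted 500-fold in water/acetonitrile 1:1. Analysis by HPLC with diode-array detection on a C18 column at 30 °C. At least 4 repeats.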

[13] = Solubility in pH 5 acetate buffer by HPLC method; format: physicochemical; summary of the method: as §2
[14] = Solubility in pH 7.4 PBS buffer by HPLC method; format: physicochemical; summary of the method: as §2
Caco-2 = experiment: Cytotoxicity against human Caco2 cells assessed as reduction in cell viability incubated for 48 hrs by CellTiter 96 aqueous one solution cell proliferation assay; format: cell-based; settings: Caco-2, 48 h
Summary of the method: (§3)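 Caco-2, HepG2, A431 and COS-1 cells were exposed 48 h to compound or DMSO vehicle (0.1%) in Opti-MEM reduced-serum medium. MTS reagent was added for 4 h and formazan absorbance read at 490 nm. A 10% SDS toxic control was added 45 min before MTS. Vehicle and SDS were set to 100% and 0% viability; values given as relative viability at 30 µM. Triplicates, repeated at least three times.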

[15] = Cytotoxicity against human Caco2 cells assessed as cell viability at 30 uM incubated for 48 hrs by CellTiter 96 aqueous one solution cell proliferation assay; format: cell-based; settings: Caco-2 cells, read-out: Activity; summary of the method: as §3
HepG2 = experiment: Cytotoxicity against human HepG2 cells assessed as reduction in cell viability incubated for 48 hrs by CellTiter 96 aqueous one solution cell proliferation assay; format: cell-based; settings: HepG2, 48 h; summary of the method: as §3
[16] = Cytotoxicity against human HepG2 cells assessed as cell viability at 30 uM incubated for 48 hrs by CellTiter 96 aqueous one solution cell proliferation assay; format: cell-based; settings: read-out: Activity; summary of the method: as §3
A-431 = experiment: Cytotoxicity against human A431 cells assessed as reduction in cell viability incubated for 48 hrs by CellTiter 96 aqueous one solution cell proliferation assay; format: cell-based; settings: A-431, 48 h; summary of the method: as §3
[17] = Cytotoxicity against human A431 cells assessed as cell viability at 30 uM incubated for 48 hrs by CellTiter 96 aqueous one solution cell proliferation assay; format: cell-based, A-431; settings: read-out: Activity; summary of the method: as §3
COS-1 = experiment: Cytotoxicity against African green monkey COS1 cells assessed as reduction in cell viability incubated for 48 hrs by CellTiter 96 aqueous one solution cell proliferation assay; format: cell-based; settings: Chlorocebus aethiops, COS-1, 48 h; summary of the method: as §3
[18] = Cytotoxicity against African green monkey COS1 cells assessed as cell viability at 30 uM incubated for 48 hrs by CellTiter 96 aqueous one solution cell proliferation assay; format: cell-based; settings: chlorocebus aethiops, COS-1 cells; read-out: Activity; summary of the method: as §3

Compound | MIC99 [1] [µM] | MIC99 (Mycobacterium avium) [µM] | MIC99 (Mycobacterium kansasii [2]) [µM] | MIC99 (Mycobacterium kansasii [3]) [µM] | other results
CN1CCN(CCCn2nnc(-c3cc([N+](=O)[O-])cc([N+](=O)[O-])c3)n2)CC1 | > 32 | 250 (≈ 94.1 µg/mL) | 32 (≈ 12 µg/mL) | > 32 | 
O=[N+]([O-])c1cc(CSc2nnc(CCCN3CCOCC3)o2)cc([N+](=O)[O-])c1 | 8 (≈ 3.28 µg/mL) | 500 (≈ 205 µg/mL) | 8 (≈ 3.28 µg/mL) | 8 (≈ 3.28 µg/mL) | 
O=[N+]([O-])c1cc(CSc2nnc(CCCCCN3CCN(Cc4ccccc4)CC3)o2)cc([N+](=O)[O-])c1 |  |  |  | 2 (≈ 1.05 µg/mL) | MIC>99 [1]: 1 µM (≈ 0.527 µg/mL); MIC>99 (Mycobacterium avium): 16 µM (≈ 8.43 µg/mL); MIC>99 (Mycobacterium kansasii [2]): 2 µM (≈ 1.05 µg/mL)
CN1CCN(CCCc2nnc(SCc3cc([N+](=O)[O-])cc([N+](=O)[O-])c3)o2)CC1 | > 32 | 1000 (≈ 422 µg/mL) | > 32 | > 32 | 
O=[N+]([O-])c1cc(-c2nnc(SCCCN3CCN(Cc4ccccc4)CC3)o2)cc([N+](=O)[O-])c1 | 0.125 (≈ 0.0606 µg/mL) | 2 (≈ 0.969 µg/mL) | 1 (≈ 0.485 µg/mL) | 0.5 (≈ 0.242 µg/mL) | 
CN1CCN(CCCSc2nnc(-c3cc([N+](=O)[O-])cc([N+](=O)[O-])c3)o2)CC1 | > 32 | 125 (≈ 51.1 µg/mL) | 16 (≈ 6.54 µg/mL) | > 32 | 
CO[C@H]1/C=C/O[C@@]2(C)Oc3c(C)c(O)c4c(O)c(c(/C=N/N5CCN(C)CC5)c(O)c4c3C2=O)NC(=O)/C(C)=C\C=C\[C@H](C)[C@H](O)[C@@H](C)[C@@H](O)[C@@H](C)[C@H](OC(C)=O)[C@@H]1C [RIFAMPIN] | 0.25 (≈ 0.206 µg/mL) | 32 (≈ 26.3 µg/mL) | 0.25 (≈ 0.206 µg/mL) | 0.125 (≈ 0.103 µg/mL) | MIC99 [4]: > 8 µM; MIC99 [5]: > 8 µM; MIC99 [6]: > 8 µM; MIC99 [7]: > 8 µM; MIC99 [8]: > 8 µM; MIC99 [9]: > 8 µM; MIC99 [10]: > 8 µM
O=[N+]([O-])c1cc(CSc2nnc(CCCCCN3CCCCC3)o2)cc([N+](=O)[O-])c1 | 16 (≈ 6.97 µg/mL) | 62.5 (≈ 27.2 µg/mL) | 16 (≈ 6.97 µg/mL) | 32 (≈ 13.9 µg/mL) | 
O=[N+]([O-])c1cc(CSc2nnc(CCCN3CCCCC3)o2)cc([N+](=O)[O-])c1 | 16 (≈ 6.52 µg/mL) | 250 (≈ 102 µg/mL) | 16 (≈ 6.52 µg/mL) | 16 (≈ 6.52 µg/mL) | 
CN1CCN(CCCCCc2nnc(SCc3cc([N+](=O)[O-])cc([N+](=O)[O-])c3)o2)CC1 | 32 (≈ 14.4 µg/mL) | 250 (≈ 113 µg/mL) | > 32 | > 32 | 
GENTAMICIN |  |  |  |  | MIC>99 [4]: 1 µM; MIC>99 [6]: > 8 µM; MIC>99 [7]: 1 µM; MIC>99 [8]: 1 µM; MIC>99 [9]: 2 µM
NNC(=O)c1ccncc1 [ISONIAZID] |  | > 250 | > 250 | 4 (≈ 0.549 µg/mL) | 
NCC[C@H](O)C(=O)N[C@@H]1C[C@H](N)[C@@H](O[C@H]2O[C@H](CN)[C@@H](O)[C@H](O)[C@H]2O)[C@H](O)[C@H]1O[C@H]1O[C@H](CO)[C@@H](O)[C@H](N)[C@H]1O [AMIKACIN] |  |  |  |  | MIC99 [6]: > 32 µM
O=[N+]([O-])c1cc(CSc2nnc(CCCCCN3CCOCC3)o2)cc([N+](=O)[O-])c1 | 8 (≈ 3.5 µg/mL) | 125 (≈ 54.7 µg/mL) | 8 (≈ 3.5 µg/mL) | 8 (≈ 3.5 µg/mL) | 
O=[N+]([O-])c1cc(-c2nnc(SCCCN3CCCCC3)o2)cc([N+](=O)[O-])c1 | 8 (≈ 3.15 µg/mL) | 62.5 (≈ 24.6 µg/mL) | 32 (≈ 12.6 µg/mL) | 16 (≈ 6.29 µg/mL) | 
CN[C@@H]1[C@H](O[C@H]2[C@H](O[C@H]3[C@H](O)[C@@H](O)[C@H](N=C(N)N)[C@@H](O)[C@@H]3N=C(N)N)O[C@@H](C)[C@]2(O)C=O)O[C@@H](CO)[C@H](O)[C@H]1O [STREPTOMYCIN] |  |  |  |  | MIC99 [5]: > 32 µM; MIC99 [6]: > 32 µM; MIC99 [7]: > 32 µM; MIC99 [8]: > 32 µM; MIC99 [9]: > 32 µM
O=[N+]([O-])c1cc(-c2nnc(SCCCN3CCOCC3)o2)cc([N+](=O)[O-])c1 | 8 (≈ 3.16 µg/mL) | 125 (≈ 49.4 µg/mL) | 8 (≈ 3.16 µg/mL) | 16 (≈ 6.33 µg/mL) | 
CC1COc2c(N3CCN(C)CC3)c(F)cc3c(=O)c(C(=O)O)cn1c23 (stereo not drawn) [OFLOXACIN] |  |  |  |  | MIC99 [5]: > 16 µM
O=[N+]([O-])c1cc(-c2nnn(CCCN3CCN(Cc4ccccc4)CC3)n2)cc([N+](=O)[O-])c1 | 1 (≈ 0.452 µg/mL) | 8 (≈ 3.62 µg/mL) | 2 (≈ 0.905 µg/mL) | 1 (≈ 0.452 µg/mL) | 
O=[N+]([O-])c1cc(-c2nnn(CCCN3CCCCC3)n2)cc([N+](=O)[O-])c1 | 4 (≈ 1.45 µg/mL) | 62.5 (≈ 22.6 µg/mL) | 16 (≈ 5.78 µg/mL) | 16 (≈ 5.78 µg/mL) | 
O=[N+]([O-])c1cc(-c2nnn(CCCN3CCOCC3)n2)cc([N+](=O)[O-])c1 | 16 (≈ 5.81 µg/mL) | 500 (≈ 182 µg/mL) | 16 (≈ 5.81 µg/mL) | 16 (≈ 5.81 µg/mL) | 
O=[N+]([O-])c1cc(CSc2nnc(CCCN3CCN(Cc4ccccc4)CC3)o2)cc([N+](=O)[O-])c1 | 2 (≈ 0.997 µg/mL) | 32 (≈ 16 µg/mL) | 2 (≈ 0.997 µg/mL) | 2 (≈ 0.997 µg/mL) | 
Cl.Cl.O=[N+]([O-])c1cc(CSc2nnc(CCCCCN3CCN(Cc4ccccc4)CC3)o2)cc([N+](=O)[O-])c1 | 2 | 32 | 2 |  | solubility [11]: 17100 µM; solubility [12]: 18000 µM; solubility [13]: 9000 µM; solubility [14]: 113 µM; MIC>99 (Mycobacterium kansasii [3]): 2 µM; MIC99 [4]: 2 µM; MIC99 [5]: 2 µM; MIC99 [6]: 2 µM; MIC99 [7]: 2 µM; MIC99 [8]: 2 µM; MIC99 [9]: 2 µM; IC50 (Caco-2): > 30 µM; viability at 48 h, 30 µM [15]: 105%; IC50 (HepG2): > 30 µM; viability at 48 h, 30 µM [16]: 112%; IC50 (A-431): > 30 µM; viability at 48 h, 30 µM [17]: 86%; IC50 (COS-1): > 30 µM; viability at 48 h, 30 µM [18]: 99%; MIC99 [10]: 2 µM
